Legend:
Details in all cases: stereoisomer not certain
[1] = target: OR6C76 (Homo sapiens) (UniProt A6NM76)
How it was run: (§1)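 Each entry records the cell line, G-protein, co-transfected protein and tags used. Methods varied with the source, often transient luciferase assays in mammalian cell lines. A receptor–molecule pair is called responsive (active) if the original authors judged its signal statistically different from baseline and non-responsive (inactive) otherwise.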

[2] = target: OR6F1 (Homo sapiens) (UniProt Q8NGZ6)
OR6F1 (Homo sapiens), sequence (Q8NGZ6 whole entry): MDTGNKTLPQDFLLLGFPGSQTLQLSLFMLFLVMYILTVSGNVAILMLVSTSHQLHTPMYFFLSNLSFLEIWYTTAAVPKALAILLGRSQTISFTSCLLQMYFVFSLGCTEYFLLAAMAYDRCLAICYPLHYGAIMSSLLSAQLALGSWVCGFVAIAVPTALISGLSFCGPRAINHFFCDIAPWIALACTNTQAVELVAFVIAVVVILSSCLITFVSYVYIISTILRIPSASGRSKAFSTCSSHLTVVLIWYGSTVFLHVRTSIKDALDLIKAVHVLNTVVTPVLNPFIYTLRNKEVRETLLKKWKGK
How it was run: as §1

[3] = target: OR6J1 (Homo sapiens) (UniProt Q8NGC5)
How it was run: as §1
Target sequence in this assay (Q8NGC5 whole entry): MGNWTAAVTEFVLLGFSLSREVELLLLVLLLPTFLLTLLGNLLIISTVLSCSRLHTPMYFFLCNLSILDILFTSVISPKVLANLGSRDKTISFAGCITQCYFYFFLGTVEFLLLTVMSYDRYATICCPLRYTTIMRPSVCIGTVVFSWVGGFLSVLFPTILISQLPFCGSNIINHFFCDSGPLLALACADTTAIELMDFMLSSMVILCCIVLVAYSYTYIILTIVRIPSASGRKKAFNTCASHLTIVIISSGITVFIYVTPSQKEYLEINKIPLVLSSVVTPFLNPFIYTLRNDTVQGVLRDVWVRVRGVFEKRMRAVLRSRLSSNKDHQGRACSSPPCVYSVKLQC

[4] = target: OR6K2 (Homo sapiens) (UniProt Q8NGY2)
OR6K2 (Homo sapiens), sequence (Q8NGY2 whole entry): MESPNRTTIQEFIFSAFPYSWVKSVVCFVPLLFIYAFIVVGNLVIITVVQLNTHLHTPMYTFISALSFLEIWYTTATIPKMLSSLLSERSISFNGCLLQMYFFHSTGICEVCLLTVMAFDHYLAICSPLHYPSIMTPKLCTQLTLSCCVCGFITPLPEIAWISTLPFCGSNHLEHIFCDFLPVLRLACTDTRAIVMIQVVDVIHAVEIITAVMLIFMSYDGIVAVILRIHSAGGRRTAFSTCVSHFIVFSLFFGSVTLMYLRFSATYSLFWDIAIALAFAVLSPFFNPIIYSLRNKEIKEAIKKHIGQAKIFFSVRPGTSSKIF
How it was run: as §1

[5] = system: OR6K3
OR6K3, sequence (as listed by the source): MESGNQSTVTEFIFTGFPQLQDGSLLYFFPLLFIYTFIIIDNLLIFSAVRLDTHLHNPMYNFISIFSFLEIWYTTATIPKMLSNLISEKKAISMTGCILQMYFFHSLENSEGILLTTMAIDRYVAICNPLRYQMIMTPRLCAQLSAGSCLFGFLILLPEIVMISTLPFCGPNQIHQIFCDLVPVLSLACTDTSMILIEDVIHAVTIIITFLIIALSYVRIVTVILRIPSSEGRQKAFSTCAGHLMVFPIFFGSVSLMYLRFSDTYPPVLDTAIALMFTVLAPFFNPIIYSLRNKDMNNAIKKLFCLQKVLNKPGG
How it was run: as §1

[6] = target: OR6K6 (Homo sapiens) (UniProt Q8NGW6)
OR6K6 (Homo sapiens), sequence (Q8NGW6 whole entry): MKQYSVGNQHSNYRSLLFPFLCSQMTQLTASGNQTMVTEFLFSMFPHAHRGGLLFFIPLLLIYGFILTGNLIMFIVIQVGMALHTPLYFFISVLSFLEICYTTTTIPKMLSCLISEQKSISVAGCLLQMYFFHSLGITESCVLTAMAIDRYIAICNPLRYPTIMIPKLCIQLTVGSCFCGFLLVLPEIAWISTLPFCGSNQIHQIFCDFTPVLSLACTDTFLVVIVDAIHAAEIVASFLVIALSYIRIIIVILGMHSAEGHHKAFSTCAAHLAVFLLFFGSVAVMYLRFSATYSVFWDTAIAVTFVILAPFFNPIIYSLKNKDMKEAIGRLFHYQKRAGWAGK
How it was run: as §1

[7] = target: OR6M1 (Homo sapiens) (UniProt Q8NGM8)
OR6M1 (Homo sapiens), sequence (Q8NGM8 whole entry): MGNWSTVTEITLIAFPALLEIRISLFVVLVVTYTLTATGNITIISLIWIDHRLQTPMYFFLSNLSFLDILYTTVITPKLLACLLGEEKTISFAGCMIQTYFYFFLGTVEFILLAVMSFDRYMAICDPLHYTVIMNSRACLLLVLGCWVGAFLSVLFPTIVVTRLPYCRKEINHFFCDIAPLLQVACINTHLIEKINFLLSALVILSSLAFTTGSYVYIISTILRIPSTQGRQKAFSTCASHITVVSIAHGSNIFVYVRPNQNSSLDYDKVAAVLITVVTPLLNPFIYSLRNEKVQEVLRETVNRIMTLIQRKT
How it was run: as §1

[8] = system: OR6M1 R224C
OR6M1 R224C, sequence (as listed by the source, stated change not applied): as the sequence (Q8NGM8 whole entry) above, with R224C counted along it
How it was run: as §1

[9] = system: OR6M1 T276K
OR6M1 T276K, sequence (as listed by the source, stated change not applied): as the sequence (Q8NGM8 whole entry) above, with T276K counted along it
How it was run: as §1

[10] = target: OR6N1 (Homo sapiens) (UniProt Q8NGY5)
OR6N1 (Homo sapiens), sequence (Q8NGY5 whole entry): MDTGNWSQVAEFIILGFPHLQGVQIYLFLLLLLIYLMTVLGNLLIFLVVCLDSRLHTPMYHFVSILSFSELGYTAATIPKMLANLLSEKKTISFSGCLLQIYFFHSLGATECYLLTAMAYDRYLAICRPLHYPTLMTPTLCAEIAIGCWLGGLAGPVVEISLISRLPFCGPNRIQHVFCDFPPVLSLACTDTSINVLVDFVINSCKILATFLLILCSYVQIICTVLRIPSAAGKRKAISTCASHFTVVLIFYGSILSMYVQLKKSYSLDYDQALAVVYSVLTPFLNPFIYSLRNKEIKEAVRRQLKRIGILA
How it was run: as §1

[11] = target: OR6N2 (Homo sapiens) (UniProt Q8NGY6)
OR6N2 (Homo sapiens), sequence (Q8NGY6 whole entry): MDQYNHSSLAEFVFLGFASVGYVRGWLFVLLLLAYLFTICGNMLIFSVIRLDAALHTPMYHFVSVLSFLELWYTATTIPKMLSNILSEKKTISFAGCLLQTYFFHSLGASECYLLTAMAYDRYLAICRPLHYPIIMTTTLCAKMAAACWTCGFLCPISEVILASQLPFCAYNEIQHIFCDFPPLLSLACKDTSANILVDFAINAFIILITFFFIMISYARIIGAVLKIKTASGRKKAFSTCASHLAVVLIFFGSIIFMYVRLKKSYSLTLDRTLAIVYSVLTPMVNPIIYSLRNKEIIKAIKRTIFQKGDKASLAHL
How it was run: as §1

[12] = target: T1, OR6P1 (Homo sapiens) (UniProt Q8NGX9)
T1 sequence (whole entry): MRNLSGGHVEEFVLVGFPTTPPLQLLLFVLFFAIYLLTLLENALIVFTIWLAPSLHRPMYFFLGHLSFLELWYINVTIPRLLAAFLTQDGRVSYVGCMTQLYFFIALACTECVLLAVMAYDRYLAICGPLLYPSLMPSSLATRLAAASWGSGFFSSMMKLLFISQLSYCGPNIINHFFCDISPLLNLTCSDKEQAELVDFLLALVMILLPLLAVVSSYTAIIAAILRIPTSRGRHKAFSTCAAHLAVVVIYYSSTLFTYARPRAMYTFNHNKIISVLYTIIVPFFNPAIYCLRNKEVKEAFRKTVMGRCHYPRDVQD
How it was run: as §1

[13] = target: OR6Q1 (Homo sapiens) (UniProt Q8NGQ2)
OR6Q1 (Homo sapiens), sequence (Q8NGQ2 whole entry): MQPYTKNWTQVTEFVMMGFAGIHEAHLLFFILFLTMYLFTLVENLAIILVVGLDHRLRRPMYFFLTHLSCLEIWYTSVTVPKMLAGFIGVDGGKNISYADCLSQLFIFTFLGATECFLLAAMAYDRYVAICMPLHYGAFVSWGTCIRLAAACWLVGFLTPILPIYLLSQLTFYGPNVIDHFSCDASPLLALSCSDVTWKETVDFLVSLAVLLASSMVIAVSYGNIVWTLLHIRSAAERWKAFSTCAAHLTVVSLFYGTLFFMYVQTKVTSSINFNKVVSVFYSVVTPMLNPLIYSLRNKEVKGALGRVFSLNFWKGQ
How it was run: as §1

[14] = target: OR6S1 (Homo sapiens) (UniProt Q8NH40)
OR6S1 (Homo sapiens), sequence (Q8NH40 whole entry): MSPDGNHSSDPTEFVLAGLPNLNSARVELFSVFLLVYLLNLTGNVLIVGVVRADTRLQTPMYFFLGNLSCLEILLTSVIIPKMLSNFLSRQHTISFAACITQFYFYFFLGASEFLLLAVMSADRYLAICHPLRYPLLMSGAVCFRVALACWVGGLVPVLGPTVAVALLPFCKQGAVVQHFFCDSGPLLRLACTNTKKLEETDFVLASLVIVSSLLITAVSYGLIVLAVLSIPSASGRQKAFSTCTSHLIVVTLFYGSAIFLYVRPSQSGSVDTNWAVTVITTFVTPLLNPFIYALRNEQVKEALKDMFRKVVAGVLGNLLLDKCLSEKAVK
How it was run: as §1

[15] = system: OR6S1 T42I V156I
How it was run: as §1

[16] = target: OR6T1 (Homo sapiens) (UniProt Q8NGN1)
OR6T1 (Homo sapiens), sequence (Q8NGN1 whole entry): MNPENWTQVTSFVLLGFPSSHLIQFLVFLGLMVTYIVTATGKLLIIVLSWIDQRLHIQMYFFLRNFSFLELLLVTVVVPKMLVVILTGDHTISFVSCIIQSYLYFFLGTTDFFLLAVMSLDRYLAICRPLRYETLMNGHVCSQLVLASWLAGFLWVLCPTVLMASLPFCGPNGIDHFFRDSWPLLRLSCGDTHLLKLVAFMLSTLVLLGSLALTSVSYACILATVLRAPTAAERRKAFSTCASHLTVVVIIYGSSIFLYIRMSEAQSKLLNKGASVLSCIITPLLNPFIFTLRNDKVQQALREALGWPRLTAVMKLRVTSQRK
How it was run: as §1

[17] = system: OR6T1 N2D
OR6T1 N2D, sequence (as listed by the source): as the sequence (Q8NGN1 whole entry) above, with N2D counted along it
How it was run: as §1

[18] = target: OR6V1 (Homo sapiens) (UniProt Q8N148)
OR6V1 (Homo sapiens), sequence (Q8N148 whole entry): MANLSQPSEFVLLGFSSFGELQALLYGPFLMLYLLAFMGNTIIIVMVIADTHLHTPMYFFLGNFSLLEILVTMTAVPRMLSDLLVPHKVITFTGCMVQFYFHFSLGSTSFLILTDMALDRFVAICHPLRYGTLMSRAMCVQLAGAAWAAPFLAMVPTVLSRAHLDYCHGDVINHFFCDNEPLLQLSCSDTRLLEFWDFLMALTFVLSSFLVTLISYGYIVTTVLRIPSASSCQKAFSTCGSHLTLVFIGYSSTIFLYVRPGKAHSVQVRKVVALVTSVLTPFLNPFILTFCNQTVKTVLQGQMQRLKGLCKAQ
How it was run: as §1

[19] = target: OR6J1 (Homo sapiens) (UniProt Q8NGC5); remark: listed apart in the source
How it was run: as §1
Target sequence in this assay (Q8NGC5 whole entry S250P): as the sequence (Q8NGC5 whole entry) above, with S250P counted along it

[20] = target: OR6K3 (Homo sapiens) (UniProt Q8NGY3)
OR6K3 (Homo sapiens), sequence (Q8NGY3 whole entry): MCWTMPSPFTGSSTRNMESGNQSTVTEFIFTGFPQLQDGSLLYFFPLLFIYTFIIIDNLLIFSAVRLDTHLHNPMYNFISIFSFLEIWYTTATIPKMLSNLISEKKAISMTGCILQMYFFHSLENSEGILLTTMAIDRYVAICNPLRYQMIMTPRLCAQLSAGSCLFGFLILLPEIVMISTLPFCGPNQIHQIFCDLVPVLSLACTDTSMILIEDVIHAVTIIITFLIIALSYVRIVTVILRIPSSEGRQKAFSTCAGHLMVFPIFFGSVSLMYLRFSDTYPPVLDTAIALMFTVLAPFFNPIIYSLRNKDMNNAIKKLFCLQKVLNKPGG
How it was run: as §1

OR6C76 (Homo sapiens), sequence (A6NM76 whole entry): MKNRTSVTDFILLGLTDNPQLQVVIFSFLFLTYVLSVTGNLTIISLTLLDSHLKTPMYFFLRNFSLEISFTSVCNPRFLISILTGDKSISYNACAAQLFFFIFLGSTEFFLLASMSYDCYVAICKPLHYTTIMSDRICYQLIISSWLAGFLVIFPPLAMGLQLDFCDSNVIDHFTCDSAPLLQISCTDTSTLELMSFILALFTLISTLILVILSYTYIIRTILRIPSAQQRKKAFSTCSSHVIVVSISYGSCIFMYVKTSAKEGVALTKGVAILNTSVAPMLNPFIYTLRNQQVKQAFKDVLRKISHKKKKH

Structure (SMILES) | odorant receptor agonist call [1] | odorant receptor agonist call [2] | odorant receptor agonist call [3] | odorant receptor agonist call [4] | odorant receptor agonist call [5] | odorant receptor agonist call [6] | odorant receptor agonist call [7] | odorant receptor agonist call [8] | odorant receptor agonist call [9] | odorant receptor agonist call [10] | odorant receptor agonist call [11] | odorant receptor agonist call [12] | odorant receptor agonist call [13] | odorant receptor agonist call [14] | odorant receptor agonist call [15] | odorant receptor agonist call [16] | odorant receptor agonist call [17] | odorant receptor agonist call [18] | odorant receptor agonist call [19] | odorant receptor agonist call [20]
C=CCOC(=O)Cc1ccccc1 | inactive | inactive | inactive | inactive | inactive | inactive | inactive | inactive | inactive | inactive | inactive | inactive | inactive | inactive | inactive | inactive | inactive | inactive |  | 
Cc1c([N+](=O)[O-])c(C)c([N+](=O)[O-])c(C(C)(C)C)c1[N+](=O)[O-] | inactive | inactive |  | inactive |  | inactive | inactive |  |  | inactive | inactive | inactive | inactive | inactive |  | inactive |  | inactive | inactive | inactive
COc1ccc(C=O)cc1 |  |  |  |  |  |  |  |  |  |  |  | active |  |  |  |  |  |  |  | 
